The source of these data is PubChem BioAssay AID2545 (The Scripps Research Institute Molecular Screening Center, 2010).

Calls of active or inactive are those of the source.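 Rule for the calls: active = inhibition at or above 75%; inactive = inhibition below 75%.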

NADPH oxidase 1 (Homo sapiens), sequence (Q9Y5S8 whole entry, looked up): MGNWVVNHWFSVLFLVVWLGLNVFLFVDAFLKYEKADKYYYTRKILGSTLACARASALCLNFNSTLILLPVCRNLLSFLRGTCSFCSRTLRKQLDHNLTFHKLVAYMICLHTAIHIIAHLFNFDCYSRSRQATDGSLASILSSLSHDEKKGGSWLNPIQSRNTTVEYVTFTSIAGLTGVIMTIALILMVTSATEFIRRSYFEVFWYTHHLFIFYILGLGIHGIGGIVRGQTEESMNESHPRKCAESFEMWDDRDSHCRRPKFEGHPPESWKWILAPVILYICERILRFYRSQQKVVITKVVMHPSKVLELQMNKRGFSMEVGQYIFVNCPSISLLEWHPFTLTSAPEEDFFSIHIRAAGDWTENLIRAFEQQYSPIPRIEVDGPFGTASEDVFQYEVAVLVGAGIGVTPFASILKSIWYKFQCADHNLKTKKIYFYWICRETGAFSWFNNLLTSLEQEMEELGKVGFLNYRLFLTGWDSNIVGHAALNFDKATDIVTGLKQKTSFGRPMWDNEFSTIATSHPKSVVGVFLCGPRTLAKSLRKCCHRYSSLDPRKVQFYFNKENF

The experiment addresses NADPH oxidase 1 (Homo sapiens) (UniProt Q9Y5S8). The experiment is described as follows: reconstituted NOX1 ROS output inhibition – cell-based, HEK/293, percent inhibition, luminescence, orthogonal assay for NOX1 inhibitor project, late-stage follow-up (AID 2545). To be noted: NOX1-transfected HEK293, luminol ROS chemiluminescence; at 100 µM; stronger effect = higher value. The essentials:
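System: HEK293 cells transiently coexpressing Myc-tagged Nox1, NoxO1, NoxA1, constitutively active Rac1 Q61L; Doses: single nominal concentration of 100 µM per compound; Times: compounds added 16 h post-transfection, 2 h before luminol/peroxidase; Signal: luminol chemiluminescence of intracellular ROS; Measure: percent inhibition of NOX1-driven ROS luminescence signal; Replication: single well per compound.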
Regarding `CN(C)c1ccc(NC(=O)Nc2ccc(OCc3ccccc3)cc2)cc1`, the inhibition was 121%.

On to `COc1ccccc1NNC(=O)c1cc(C(C)(C)C)nn1Cc1ccccc1`, for which the inhibition was 63.6% (inactive).

On to `COc1cccc(NC(=S)NNC(=S)NC2CC3CCC2C3)c1` (stereo unspecified), for which the inhibition was 106%.

Regarding `FC(F)(F)c1ccc2c(c1)Nc1ccccc1S2`, the inhibition is 107%.

Regarding `Nc1nc(NCc2ccccc2OC(F)(F)F)n[nH]1`, the inhibition is 26.1% (inactive).

In the case of `Cc1cc(Br)c(NC(=S)NNc2ccccc2)c(Br)c1`, the inhibition was 5.12% (inactive).

For `Cc1noc(C)c1C(=O)Nc1ccc(N2CCOCC2)nc1N1CCOCC1`, the inhibition was -55.4% (inactive).

Take `Cc1cc(S(=O)(=O)NNc2ncnc3c2cnn3C)c(C)cc1Cl`: the inhibition is -0.65% (inactive).

Regarding `O=C(NNc1c([N+](=O)[O-])cc(C(F)(F)F)cc1[N+](=O)[O-])c1ccccc1-n1cccc1`, the inhibition was 54.6% (inactive).

For the compound `O=C(Oc1ccccc1N1CCCCC1)c1sc2ccccc2c1Cl`, the inhibition is 57.6% (inactive).

As to `ON/C=N/c1nnc(C(F)(F)F)s1`, the inhibition is 1.45% (inactive).

Take `CCOC(=O)C1=C(Nc2ccc(OC(C)=O)cc2)C(=O)N(C(C)(C)C)C1`: the inhibition was 2.42% (inactive).

As to `COc1ccc(Cl)cc1NC(=O)Nc1ccc(N(C)C)cc1`, the inhibition was 100%.

As for `O=c1[nH]c2ccsc2c(=O)n1CCO`, the inhibition was -0.39% (inactive).

Consider `CN(C)c1ccc(/C=N/Nc2c(Cl)cncc2Cl)cc1`, for which the inhibition is 100%.

In the case of `Cc1cc(C(=O)NNc2cc(Cl)ccc2Cl)no1`, the inhibition was -23.5% (inactive).

Consider `CC1(C)CC(Nc2ccc(Nc3ccccc3)cc2)CC(C)(C)N1`, for which the inhibition is 104%.

Take `Cc1nc(C(F)(F)F)c(C(=O)NNc2ncc(C(F)(F)F)cc2Cl)s1`: the inhibition was 49.4% (inactive).

Turning to `COc1ccc(N(C)CC(=O)O)c(C(=O)O)c1`, the inhibition was -18.5% (inactive).

For `Nc1nc(Nc2ccccc2)n[nH]1`, the inhibition is -15.1% (inactive).

Take `Cn1cnc(S(=O)(=O)Nc2ccc(N3CCCCC3)cc2)c1`: the inhibition was 58.9% (inactive).

`O=C(NNc1c([N+](=O)[O-])cc(C(F)(F)F)cc1[N+](=O)[O-])c1ccco1`: the inhibition was 5.79% (inactive).

With `COc1cccc(NC(=S)NNc2ccc([N+](=O)[O-])cc2)c1`, the inhibition was -84% (inactive).

Consider `Cc1cc(Cl)ccc1NC(=S)NNC(=S)Nc1ccc(F)cc1`, for which the inhibition was 99.9%.

For `CC(C)C(=O)NNc1nc2c(c(=O)n(C)c(=O)n2C)n1Cc1ccc(Cl)cc1`, the inhibition was -18.6% (inactive).

Consider `O=c1c(Cl)c2oc3ccccc3nc-2c2ccccc12`, for which the inhibition is 52% (inactive).

Turning to `c1ccc2c(c1)Nc1nc3ccccc3nc1N2`, the inhibition was 79.5%.

In the case of `Cn1nc(-c2ccccc2)c(O)c(N=Nc2ccccc2)c1=O`, the inhibition was -55.7% (inactive).

For `O=C(N/N=C/c1ccc(O)cc1)N/N=C/c1ccc(O)cc1`, the inhibition was 83.4%.

For the compound `NS(=O)(=O)c1ccc(NNC(=O)c2c(F)cccc2Cl)cc1`, the inhibition is -10.4% (inactive).

As to `S=C(NNc1nccc(-c2cccnc2)n1)Nc1ccccc1`, the inhibition was -62.4% (inactive).

Consider `CC(=O)Oc1ccc(OC(C)=O)c2c1[C@@H]1C=C[C@H]2CC1`, for which the inhibition is 1.35% (inactive).

Regarding `O=C(Oc1ccccc1N1CCOCC1)c1cccs1`, the inhibition was 40.4% (inactive).

For `COCCCNC(=S)NNC(=S)Nc1ccccc1`, the inhibition is 9.5% (inactive).

As to `CC(C)(C)c1csc(NNC(=O)c2ccc(Cl)cc2)n1`, the inhibition was -43.1% (inactive).

For the compound `COc1ccc(OC(=O)c2ccc3ncccc3c2)cc1`, the inhibition was -50.4% (inactive).

As to `Nc1nc(NCc2ccccn2)n[nH]1`, the inhibition was 24.8% (inactive).

Take `O=c1[nH]nc(N2CCSCC2)[nH]1`: the inhibition is -55.4% (inactive).

Turning to `Nc1nc(NCc2c(Cl)cccc2Oc2ccccc2)n[nH]1`, the inhibition was 2.15% (inactive).

For `COc1cc2ncnc(NNC(=O)c3cccs3)c2cc1OC`, the inhibition is 46.4% (inactive).

With `COc1cc(-c2nc(-c3ccccc3)c(-c3ccccc3)[nH]2)ccc1O`, the inhibition is 108%.

The inhibition is the relative decrease from the control value, in per cent.
